The structures appear in SMILES notation.

This series can be described thus: Toxicity liver stage against HepG2, at 10uM. In kind it is cell-based. The following applies: human, HepG2-A16-CD81EGFP cells; read-out: INHIBITION
Details: test concentration 10 uM, cell line HepG2-A16-CD81EGFP. A digest of the protocol: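 Uninfected HepG2-A16-CD81EGFP cells, 3 × 10^3 per well, 1536-well, plated on prespotted compound at 10 μM final, parasite-free screening media added to match infected plates; puromycin 10 μM positive, DMSO 0.5% negative; run in parallel with 48 h PbLuc assay at 37 °C, 5% CO2; viability by CellTiter-Glo luminescence, normalized to controls.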
Consider `FC(F)(F)c1ccccc1CN1CCOC[C@H](Oc2cccnc2)C1`, for which the cytotoxicity at 10 µM came out at 4.3%. The figure for `O=C(NC[C@H]1OC[C@@H](NC2CCCCC2)[C@@H]1O)c1cccs1` is -2.36%. The figure for `COc1cccc(CN2CCCCCC2c2cccc(F)c2)c1O` (stereo not given) is 5.02%; for `COc1ccc2c(c1)C(=O)CC1(CCN(Cc3ccc(F)cc3)CC1)O2` it is 16.6%. The figure for `CCOC(=O)C1CCN(C(=O)c2cnn(-c3ccccc3F)c2N)CC1` is 4.47%; for `O=C(CC1CCCC1)NCCS(=O)(=O)N1CCN(c2ccccn2)CC1` it is 0.766%.

For the compound `Cc1ccc(S(=O)(=O)N2CCC(S(=O)(=O)c3nncn3C)CC2)cc1C`, the cytotoxicity at 10 µM was -6.9%. Regarding `CN(C)c1ccc2c(c1)CN(C(=O)c1ccnnc1)C2c1cnco1` (stereo not given), the cytotoxicity at 10 µM turned out to be 0.841%. As to `COC[C@H]1CCC[C@]12CN(S(=O)(=O)c1cccs1)CCO2`, the cytotoxicity at 10 µM is -1.34%. With `Cn1cc(C2CC(=O)NC23CCN(Cc2nccs2)CC3)cn1` (stereo not given) the figure was 1.06%; with `CNC(=O)[C@H]1C[C@@H]2CN(C(=O)c3occc3C)C[C@@H]2N1S(C)(=O)=O`, -2.95%.

With `CCC(=O)N1CCC2(CC1)COc1ccccc1S(=O)(=O)N(C)C2`, the cytotoxicity at 10 µM was -6.71%.

Turning to `Cc1noc(C2CCC3(CCN(C(=O)C4=CCCCC4)CC3)O2)n1` (stereo not given), the cytotoxicity at 10 µM is -7.36%. With `COCCN1CCN(C(=O)C2CC=CC2)Cc2cccnc21` the figure was -11.1%; with `CCn1cc(NS(=O)(=O)c2ccc(Br)s2)c(C(=O)NCC(C)C)n1`, 6.86%.

As for `O=C(c1ccc2c(c1)CCCC2)N1CCn2ncnc2C1`, the cytotoxicity at 10 µM is -4.9%. The figure for `CN(C(=O)c1ccc(C#N)cc1)c1nnc(C2CCOC2)s1` (stereo not given) is 0.36%; for `Cc1c[nH]c(C2CCCN2C(=O)CCc2c(C)n[nH]c2C)n1` (stereo not given) it is -1.4%; for `CCN(CC)C(=O)CN1CCCC1c1nc(C)c2c(n1)N(C)C(=O)CC2` (stereo not given) it is 3.1%. The figure for `NC(=O)c1cc(CC2CCCN(Cc3cnccn3)CC2)ncn1` (stereo not given) is -3.97%; for `CN1CCOC(c2cncc(CCC(N)=O)n2)C1` (stereo not given) it is -2.86%; for `O=C(Cc1cccc(O)c1)N1CCCC(O)(CN2CCCC2)CC1` (stereo not given) it is -4.68%. Turning to `Cc1cc(O)nc(C2CCCN(CCO)C2)n1` (stereo not given), the cytotoxicity at 10 µM is -14.6%. With `Cc1ccccc1-c1cncc(C2CCN(CC(=O)N(C)C)CC2)n1` the figure was -12.5%. The figure for `Cn1ccc(C(=O)N2CCCC(Cc3cccc4cccnc34)C2)n1` (stereo not given) is -8.44%; for `CC(C)(C)C(=O)Nc1cnn(-c2ccccc2S(C)(=O)=O)c1` it is 3.65%; for `Cc1ccc2oc(N3CCN(CC(=O)NC(C)C)CC3)nc2c1` it is -10.9%. With `CN1CCC(Nc2ccc(F)cc2OCC(F)(F)F)C1=O` (stereo not given) the figure was -0.898%; with `Cn1cnc(S(=O)(=O)N2CCCCc3ccccc32)c1`, -4.62%; with `CCCS(=O)(=O)NCc1ncc(C)c(OC)c1C`, -12.9%. With `O=C(Cc1cccs1)NCC(=O)Nc1cn[nH]c1`, the cytotoxicity at 10 µM was 5.68%. With `NC(=O)CC1CCN(C(=O)NCc2cccc(-n3cccn3)c2)CC1` the figure was -2.45%; with `CC(c1ncc(C(C)(C)C)o1)N1CCN(Cc2ccc(Cl)s2)CC1` (stereo not given), -1.21%; with `Cn1cc(C(=O)N2CCCN(c3cccnn3)CC2)c2ccccc21`, 4%. The figure for `CNC(=O)Cn1cc(Nc2cccc(F)c2C#N)cn1` is 6.64%; for `CC(Cn1cccn1)C(=O)N1CCCN(Cc2cscn2)CC1` (stereo not given) it is -13.2%.

On to `O=C(NCCNC(=O)C1Cc2cc(F)ccc2O1)C1CCCCC1` (stereo not given), for which the cytotoxicity at 10 µM was found to be 4.07%. Take `CC(C)N(C)CCNC(=O)N1CCN(Cc2ccon2)CC1`: the cytotoxicity at 10 µM was -1.58%. With `Cc1nnc(CN2CCC(c3nc4cc(Cl)ccc4o3)CC2)n1C` the figure was -3.49%; with `CCc1cnc(CN(C)C2CCN(CC3CCC3)C2)o1` (stereo not given), -5.99%; with `Cc1cc(NC(=O)CN2CCCC2c2noc(C3CC3)n2)on1` (stereo not given), 3.46%.

In the case of `Cn1ccc(CNC(=O)N2CCC(C3(C)OCCO3)CC2)c1`, the cytotoxicity at 10 µM amounted to 3.15%. Take `CCN1CCN(S(=O)(=O)c2c[nH]c(C(C)C)n2)c2ccccc21`: the cytotoxicity at 10 µM was 4.65%. With `COCCc1noc(CNC(C)(CO)C2CCCCC2)n1` (stereo not given) the figure was 7.88%.

Consider `CN(CC(F)(F)F)C(=O)Cn1cc(NC(=O)C(C)(C)C)cn1`, for which the cytotoxicity at 10 µM was determined as 3.04%.

`N#Cc1cccnc1NCc1cccnc1N1CCC(C(N)=O)CC1`: the cytotoxicity at 10 µM is -0.179%. The figure for `CCOCC(=O)N1C[C@H]2CCC[C@@]2(COC)C1` is 0.419%; for `CC(=O)N(C)Cc1ncn2c1CN(C(=O)C1CCCO1)CCC2` (stereo not given) it is -101%.

For `Cn1cccc1C(=O)NCc1cn2c(n1)CN(c1ncccn1)CC2`, the cytotoxicity at 10 µM was -109%. The figure for `O=C(c1ccnnc1)N1CCc2onc(Cn3cccn3)c2C1` is 0.529%.

Take `Cc1ccc(CN2CCCn3c(nc(Cn4ccnc4)cc3=O)C2)s1`: the cytotoxicity at 10 µM came out at 4.24%.

Consider `COCCN1CC(=O)c2sc(NCc3ccccc3)nc2C1`, for which the cytotoxicity at 10 µM was -6.77%. The figure for `O=C(c1onc2ccccc12)N1CCC2(CCCNC2)C1` (stereo not given) is -1.05%; for `c1ccc(-c2cc(CN3C[C@H]4CC[C@H]3C4)on2)cc1` it is -5.33%.

For `Cc1nc(N2CCCC2C(=O)NCc2ccsc2)nc2ccccc12` (stereo not given), the cytotoxicity at 10 µM worked out at 6.03%. With `COc1ccccc1CN1C(=O)O[C@@H]2CN(CC3CC3)C[C@@H]21` the figure was 1.35%; with `CNc1ncc(CN(C)C(=O)CCc2[nH]nc3c2CCCC3)cn1`, 3.8%.

As to `CN1C(=O)CC(C(=O)O)C12CCN(c1ccc3cccc(Cl)c3n1)CC2` (stereo not given), the cytotoxicity at 10 µM stood at 2.1%. With `COCCN(C)CCN1CC2(CCN(C3CCSC3)CC2)OC1=O` (stereo not given) the figure was -2.28%; with `Cc1ccc2nc(CN3CCN(C4CCCC4)C(=O)C3)cc(O)c2c1`, -0.803%; with `CC1(C)CNC(=O)c2nc(C3CCCN(S(C)(=O)=O)C3)[nH]c2C1` (stereo not given), 0.611%. With `O=C(c1ccc2ncsc2c1)N1CCC(C(=O)O)(n2cccn2)CC1` the figure was 6.01%; with `O=c1cc(N2CCOCC2)cnn1CCc1ccc(F)cc1`, 8.01%; with `Nc1cnc(-c2cccc3c2CCNC3)cn1`, -12%. The figure for `N#Cc1cccc(NC2CC(=O)N(Cc3cccc(F)c3)C2)n1` (stereo not given) is -94.2%; for `CN(C)c1ncc(CN2CCCC(Nc3ccc4c(c3)OCCO4)C2)s1` (stereo not given) it is 8.12%; for `CN(C)C(=O)c1cn2cc(-c3ccccc3Cl)n(CC3CC3)c(=O)c2n1` it is -1.43%.

As for `CCc1ncc(CNCc2cccnc2N(C)C)cn1`, the cytotoxicity at 10 µM is -2.62%.

With `COc1ccc2c(c1)CCN(Cc1cscn1)CC2`, the cytotoxicity at 10 µM was determined as 0.0869%. With `COc1cccc2c1OCC(C(=O)N1CCN(S(=O)(=O)N(C)C)CC1)C2` (stereo not given) the figure was 3.47%. Regarding `Cc1nc2c(c(NCCNC(=O)C(C)C)n1)Cc1ccccc1OC2`, the cytotoxicity at 10 µM stood at 4.74%. The figure for `COc1cc(Oc2ccc(C(N)=O)cn2)ccc1CN1CCCC1` is -0.398%; for `Cc1cnn(C2(C(=O)O)CCN(Cc3oc4ccccc4c3C)CC2)c1` it is -5.87%; for `COc1ccccc1OCc1cc(C(=O)N2C[C@H](O)[C@@H](N(C)C)C2)n[nH]1` it is 3.2%. As for `O=C(O)[C@]12CCCN(Cc3ccncc3)[C@@H]1CCN(c1cnccn1)C2`, the cytotoxicity at 10 µM was determined as 20.4%. The figure for `Cc1nnc(NCc2cccnc2OCC(F)(F)F)c(C#N)c1C` is -7.77%.

As for `CCOc1ccc(Cl)c(C(=O)NCCC(=O)Nc2ccncc2)n1`, the cytotoxicity at 10 µM was -13.9%. The figure for `Cn1nc2c(cc1=O)CN(Cc1coc(-c3ccc(F)cc3)n1)CC2` is -11.5%. Take `Cc1nccn1C1CCCN(C(=O)c2cccc(OCC(N)=O)c2)C1` (stereo not given): the cytotoxicity at 10 µM is -13%.

`CN(C)c1cc(CNC(=O)Nc2nccs2)ccn1`: the cytotoxicity at 10 µM worked out at 2.3%. With `Cc1nccc(CNc2cc(N3CCCC3CO)ncn2)n1` (stereo not given) the figure was -14%. In the case of `CCN1CCC(NC(=O)CN2CCc3c(ncn3C3CC3)C2)CC1`, the cytotoxicity at 10 µM is -4.8%. With `CNC(=O)c1ccc(C(=O)N2CCC(Nc3cccnn3)CC2)cn1` the figure was -19.4%; with `CC(=O)Nc1nc(C(=O)N2CCCCC2Cn2cc(C)cn2)cs1` (stereo not given), -17.1%; with `CC1CN(C(=O)CN(Cc2ccccc2Cl)C2CCCC2)CCO1` (stereo not given), -5.65%. The figure for `CC(=O)N(Cc1noc(C)n1)C1CCN(Cc2cnc(C)s2)C1` (stereo not given) is -9.65%; for `CCc1nnsc1C(=O)N1CCCN(Cc2ccc(F)cc2)CC1` it is -3.69%. With `CCn1nc2c(cc1=O)CN(CC(=O)Nc1nc(C)c(C)s1)CC2` the figure was -8.8%; with `CCCn1nc(C)c(-c2cncn2CCN(C)C2CCCC2)c1C`, 4.16%.

Take `CC(C)CNC(=O)[C@H]1CCS(=O)(=O)[C@@H]2CN(Cc3ccc(F)cc3)C[C@H]12`: the cytotoxicity at 10 µM is 1.26%.

On to `O=C([C@H]1COC[C@H]2CN(c3ncc(F)cn3)C[C@H]21)N1CCOCC1`, for which the cytotoxicity at 10 µM is -5.58%. With `O=C(NC1CC1)N1CCOCC2(CCN(Cc3cccs3)C2)C1` (stereo not given) the figure was -2.6%; with `CS(=O)(=O)N1CCC2(CC1)NCCn1c(-c3ccccc3)cnc12`, 3.61%; with `CN(C)C(=O)[C@H]1C[C@@H]2CCN(C3CCOCC3)C[C@@H]2O1`, -3.01%.

As for `Cc1ccc(N2CCC3(CCN(C(=O)c4ccoc4)CC3)CC2)nn1`, the cytotoxicity at 10 µM is -0.355%.

These data come from ChEMBL document CHEMBL4513216, “Probing the Open Global Health Chemical Diversity Library for Multistage-Active Starting Points for Next-Generation Antimalarials” (ACS Infect Dis, 2020).
